OX1R antag-1 – OX1R (HCRTR1) antagonists, primary screen, fluorescence, CHO/OX1R cells, Fluo-8 calcium, orexin A | actives 0.43% (n = 330,000) | inhibition, % at 5 µM | Fluo-8 calcium fluorescence | Orexin/Hypocretin receptor type 1 (Homo sapiens), O43613;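 active means inhibition above its plate's threshold, mean inhibition of all tested compounds on the plate plus 3 SD, cut at about 37% in these data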
Target sequence (O43613 whole entry, looked up): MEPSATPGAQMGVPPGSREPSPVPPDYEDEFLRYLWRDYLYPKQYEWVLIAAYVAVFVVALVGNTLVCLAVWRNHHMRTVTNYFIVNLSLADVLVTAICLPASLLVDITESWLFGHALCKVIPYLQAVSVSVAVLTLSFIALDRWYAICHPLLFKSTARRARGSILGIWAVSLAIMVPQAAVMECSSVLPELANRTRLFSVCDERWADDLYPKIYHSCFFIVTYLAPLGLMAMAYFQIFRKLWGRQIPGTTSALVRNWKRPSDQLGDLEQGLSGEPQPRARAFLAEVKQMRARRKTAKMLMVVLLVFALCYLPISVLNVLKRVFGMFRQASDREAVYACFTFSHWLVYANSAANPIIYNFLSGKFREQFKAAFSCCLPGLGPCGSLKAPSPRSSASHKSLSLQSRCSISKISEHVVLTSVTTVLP
TAAR1 antagonist – human TAAR1 antagonists, primary screen, Fluo-8 calcium fluorescence, CHO RD-HGA16 cells | antagonist | actives 1.5% (n = 360,000) | inhibition, % at 3 µM | Trace amine-associated receptor 1 (Homo sapiens), Q96RJ0;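 active means inhibition above a per-plate cutoff, the mean inhibition of test compounds on that plate plus 3 SD, cut at about 49% in these data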
Target sequence (Q96RJ0 whole entry, looked up): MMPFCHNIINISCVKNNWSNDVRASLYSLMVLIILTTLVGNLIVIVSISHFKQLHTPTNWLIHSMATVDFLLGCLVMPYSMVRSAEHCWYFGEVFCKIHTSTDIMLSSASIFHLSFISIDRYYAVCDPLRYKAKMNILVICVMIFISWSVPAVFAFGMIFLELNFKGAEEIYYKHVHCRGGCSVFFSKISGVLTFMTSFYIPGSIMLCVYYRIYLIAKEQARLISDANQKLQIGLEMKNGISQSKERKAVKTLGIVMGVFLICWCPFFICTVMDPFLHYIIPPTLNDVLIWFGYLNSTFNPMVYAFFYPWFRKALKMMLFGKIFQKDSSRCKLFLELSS
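Test system – hTAAR1-expressing CHO RD-HGA16 cells, Gα16-coupled · Also added – β-PEA at EC80 concentration, post-compound challenge · Compound – 3 µM, single point · Incubation – dye loading 75 min at 37 °C, then 30 min room temperature · Measured by – Fluo-8 intracellular calcium dye fluorescence, real-time kinetic reads · Benchmarks – vehicle and agonist controls · Replicates – singlicate, one well per test compound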
OX1R antag-2 – antagonists of human orexin 1 receptor (OX1R). Orexin/Hypocretin receptor type 1 (Homo sapiens), O43613. OX1R-expressing cells, FRET antagonist read-out. inhibition, % at 6.6 µM. actives 1.8% (n = 330,000); in the data active means inhibition mostly above about 38%, no sharp cut-off; inactive means mostly below about 40%
CHO parental Ca – ATP-evoked calcium signal inhibitors, parental CHO, primary screen, counter-screen for OX1R antagonist project, cell-based, fluorescence, Fluo-8 calcium dye; parental CHO-K1, ATP-induced calcium, Fluo-8 fluorescence; AID 463079, 2010; actives 0.63% (n = 330,000); inhibition, % at 5.6 µM;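 active means inhibition above that plate's mean sample inhibition plus 3 SD, cut at about 26% in these data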
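Test system: parental CHO cells; detection: calcium-sensitive Fluo-8 fluorescence; evaluation: percent inhibition of calcium signal; also added: ATP as calcium-mobilizing challenge; repeats: one well per compound; control set: ATP-challenged DMSO wells low, unchallenged DMSO wells high; compound: single nominal dose of 5.6 µM per compound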
TAAR1 ag – human TAAR1 agonists, primary screen, Fluo-8 calcium fluorescence, CHO RD-HGA16 cells; Trace amine-associated receptor 1 (Homo sapiens), Q96RJ0; vehicle wells 0%, saturating PEA agonist 100%; activation, % at 3 µM; actives 0.99% (n = 360,000); AID 624467, 2012;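 active means activation above the mean activation of all test compounds in the run plus 3 SD, cut at about 38% in these data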
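Assay system – CHO-derived RD-HGA16 cells with stable Gα16 and human TAAR1 · Compound dosing – one-point dosing at 3 µM (nominal) · Incubation – 17-24 h seeding, 75 min 37 °C dye, 30 min RT · Measured by – kinetic Fluo-8 calcium fluorescence · Control set – DMSO vehicle as 0%, PEA at EC100 as 100% · Repeats – single well for each compound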
Each line names hits and unclear results; the compound was inactive in the other large screens. A selection: hits, their analogues and other compounds. The true share with any hit is near 4%.

C=CCC[C@@H](Cc1ccc(F)cc1)C(=O)OC[C@@H](Cc1c[nH]c2ccccc12)NC(=O)[C@H](CC=C)CC(=O)N(CCO)Cc1ccccc1	TAAR1 antagonist 60
CCC(C)(C)NC(=O)C(c1ccc(F)cc1)N(Cc1ccco1)C(=O)c1snc(C(N)=O)c1N (stereo not drawn)	none
Cc1cc(-n2c(=O)c(C#N)cc3c(=O)n4cccc(C)c4nc32)no1	none
CCCn1c(=N)c(C(=O)NC2CCCC2)cc2c(=O)n3cccc(C)c3nc21	OX1R antag-2 81
Cc1ccc([C@@H]2CC=C(C(=O)O)[C@H](c3ccc(F)cc3)N2S(=O)(=O)c2ccccc2C)cc1	OX1R antag-2 57.5
Cc1ccc(CCNC(=O)c2ccc(CS(=O)(=O)Cc3ccccc3F)o2)cc1	none
COc1ccc(C(=O)NCCC(=O)N2CCC3(CC2)NCCc2[nH]cnc23)cc1	none
CCOC(=O)C1=C(COC(=O)c2ccccc2OC(F)F)NC(=O)NC1C (stereo not drawn)	none
COc1ccc(C)cc1NC(=O)CC1COc2ccccc2O1 (stereo not drawn)	none
O=C(Nc1ccccc1)Nc1ccccc1NS(=O)(=O)c1cccs1	none
O=C(NC1(C(=O)NC2CCCCC2)CCCCC1)c1ccccn1	none
COc1cccc(CNC(=O)c2cc3oc4ccccc4c3n2C)c1OC	none
CC(C)NC(=O)C1(C)CN(S(C)(=O)=O)CC(=O)N1CCCn1ccnc1 (stereo not drawn)	none (no result: OX1R antag-1, OX1R antag-2, CHO parental Ca)
CCN(Cc1ccccc1)C(=O)COC(=O)c1c(C)nsc1NC	OX1R antag-2 50
Cc1cc(C(=O)Nc2ccc(N3CCCC3)c(Cl)c2)ccc1[N+](=O)[O-]	OX1R antag-2 55.3
CCSc1nnc2ccc(-c3ccc(OC)c(OC)c3)nn12	OX1R antag-2 39
COc1ccc(OCC(=O)Nc2cccc(-c3nc4ccccc4[nH]3)c2)cc1	none
CCN(C[C@H]1N[C@@](CC)(C(=O)OC)[C@H]2C(=O)N(Cc3ccccc3)C(=O)[C@@H]12)C(=O)c1ccc(C(C)(C)C)cc1	TAAR1 antagonist 54
O=C(CN1C(=O)C(c2ccc(F)cc2)=NC12CCCC2)Nc1ccc(F)cc1	CHO parental Ca 27.4
CCOc1ccc(C(=O)Cc2cc(OC)c(OC)cc2[N+](=O)[O-])cc1	TAAR1 antagonist 63, TAAR1 ag 42
OC(c1ccccc1)(c1ccccc1)C1CCN(CCCOc2ccc3c(c2)CCCC3)CC1	TAAR1 ag 42.0 (no result: OX1R antag-1, OX1R antag-2, CHO parental Ca)
C=CCc1ccc(O)c(-c2cc(CC=C)ccc2O)c1	OX1R antag-1 46.9, CHO parental Ca 40.2
COc1ccc(CCNC2CC(=O)N(CCc3ccccc3)C2=O)cc1 (stereo not drawn)	none
C=CCOc1ccc(/C=C/C(=O)N2CCCN(S(=O)(=O)c3c(C)noc3C)CC2)cc1	none (no result: OX1R antag-1, OX1R antag-2, CHO parental Ca)
CC(=O)Nc1cccc(-c2ccnc3c2CC(C(=O)Nc2cccc(Oc4ccccc4)c2)O3)c1 (stereo not drawn)	none (no result: OX1R antag-1, OX1R antag-2, CHO parental Ca)
Cc1[nH]nc(SCC(=O)NCCc2ccccc2)c1[N+](=O)[O-]	TAAR1 antagonist 74.8, TAAR1 ag 39.3
C/C(=N\NC(=O)c1ccc(Cn2cc(Br)cn2)o1)c1cccc(NC(=O)C(C)(C)C)c1	none
CNS(=O)(=O)c1cccc(C(=O)OCC(=O)/C=C2/N(C)c3ccccc3C2(C)C)c1	none
Cc1ccc(S(=O)(=O)c2c(C)cc(C)nc2Cl)cc1	none
O=C(Nc1ccccc1)Nc1ccc(-n2ccc(C(F)(F)F)n2)cc1	TAAR1 antagonist 57.8, CHO parental Ca 41.2
Cc1cccc2[nH]c3c(N4CC=C(c5ccc(F)cc5)CC4)ncnc3c12	OX1R antag-2 77, CHO parental Ca 36
CC(=O)c1cccc(NC(=O)Nc2cccs2)c1	TAAR1 ag 42.4
O=C(NCCc1cccs1)C1CC(c2cccc([N+](=O)[O-])c2)=NO1 (stereo not drawn)	TAAR1 antagonist 49
COc1ccc(OC)c(Nc2cc3ccccc3c(=O)[nH]2)c1	OX1R antag-2 68.3
O=C(Nc1ccc(Cl)c(Cl)c1)Nc1ccccc1NS(=O)(=O)c1cccs1	CHO parental Ca 35.0
CC1CN(C2=NC(=O)/C(=C/c3ccncc3)S2)CC(C)O1 (stereo not drawn)	OX1R antag-2 34
CC(C)(C)OC(=O)N1CCC(C(=O)Nc2cccc(C(=O)N3CCCCC3)c2)CC1	none (no result: OX1R antag-1, OX1R antag-2, CHO parental Ca)
Cc1cc(=O)oc2c3c(cc(OCC(=O)Nc4ccc(CCO)cc4)c12)OC(C)(C)CC3	TAAR1 antagonist 50.9
CCn1c2ccccc2c2cc(NC(=O)CSc3nnc(-c4ccc(OC)cc4)n3N)ccc21	OX1R antag-2 50
CCc1ccc(S(=O)(=O)NC2CC(C)(C)NC(C)(C)C2)cc1	none
O=C(c1cc(-c2cccnc2)nc2ccc(Cl)cc12)N1CCN(S(=O)(=O)c2cccs2)CC1	TAAR1 antagonist 51
O=C(CNC(=O)c1nc[nH]c1C(=O)N1CCN(c2ccccc2)CC1)OCc1ccccc1	none
O=C(CN1C(=O)NC2(CCOc3ccccc32)C1=O)c1ccc(F)cc1 (stereo not drawn)	none
Nc1ccn([C@@H]2O[C@H](C(=O)N[C@H](Cc3ccccc3)C(=O)NCC(=O)N3CCOCC3)[C@@H](O)[C@H]2O)c(=O)n1	none (no result: OX1R antag-1, OX1R antag-2, CHO parental Ca)
COCCNC(=O)C(c1ccc(C)o1)N(Cc1ccco1)C(=O)c1snc(C(N)=O)c1N (stereo not drawn)	none
CC1Oc2ccccc2C=C1/C=N/NC(=O)c1ccccc1O (stereo not drawn)	OX1R antag-2 75.2
Cc1cccn2c(=O)c3cc(C(=O)NC4CCCCC4)c(=N)n(CCN4CCOCC4)c3nc12	OX1R antag-2 63
O=[N+]([O-])c1nn(-c2ccc3c(c2)OCCO3)n(O)c1=NC1CCN(Cc2ccccc2)CC1	none
COc1ccccc1N(CC(=O)NCc1ccccc1)S(=O)(=O)c1cccs1	none (no result: OX1R antag-1, OX1R antag-2, CHO parental Ca)
CCOC(=O)CSc1nnc2c3ccccc3n(C)c2n1	none
COc1ccc([C@H]2CC(=O)C=C(c3ccc(C)cc3)C2)cc1OC	none
COc1ccccc1-c1nc(C(=O)NCC2CCCO2)cc2c1[nH]c1ccccc12 (stereo not drawn)	none (no result: TAAR1 antagonist, TAAR1 ag)
Cc1ccccc1CN1[C@@H](C)[C@H](c2ccccc2)Oc2cccc(NCC(C)C)c2S1(=O)=O	none (no result: OX1R antag-1, OX1R antag-2, CHO parental Ca)
NN1C(=O)c2cccc3c(C(=O)O)ccc(c23)C1=O	OX1R antag-2 57.8
CC1=NN(c2ccccc2)C(=O)/C1=C/c1c(O)n(-c2ccc(F)c(Cl)c2)[nH]c1=O	OX1R antag-2 74.2 (no result: TAAR1 antagonist, TAAR1 ag)
CCOC(=O)Cc1csc(NC(=O)c2ccc(Br)o2)n1	none
O=[N+]([O-])c1cnc2ccccc2c1	OX1R antag-2 71
C[C@@H]1COc2cccc(NCCO)c2S(=O)(=O)N1	none (no result: OX1R antag-1, OX1R antag-2, CHO parental Ca)
CCCC[n+]1ccn(C2=C([O-])c3ccccc3C(=O)/C2=N\S(=O)(=O)c2ccc(Cl)cc2)c1	OX1R antag-2 47
Cc1ccccc1OC1(C)CCN(Cc2ccc(-c3ccccn3)cc2)C1 (stereo not drawn)	none (no result: OX1R antag-1, OX1R antag-2, CHO parental Ca)

Screening results deposited in PubChem by The Scripps Research Institute Molecular Screening Center.
